Measured values as given in ChEMBL document CHEMBL1135061, “Synthesis, hydrolytic activation and cytotoxicity of etoposide prodrugs” (Bioorg Med Chem Lett, 2002).

Assays:
ADR5000 cell line = experiment: Tested for cytotoxicity against Doxo resistant A2780 type ADR5000 cell line expressing MDR-1 (++) gene; format: functional, cell-based; details: Homo sapiens
How it was run: (§1)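 XTT assay; 10,000 tumor cells/well preincubated 24 h at 37 °C, 5% CO2, then drug added directly from DMSO stocks over 100 fM to […] range. After 72 h XTT added, 4 h further incubation, OD read at 450 nm. IC50 (50% growth inhibition) derived from viability–dilution plots of duplicate runs.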

A2780 = experiment: Tested for cytotoxicity against Ovarian carcinoma parental type A2780 cell line expressing MDR-1 (-) gene; format: functional, cell-based; details: Homo sapiens; how it was run: as §1
SW480 = experiment: Tested for cytotoxicity against Colon adenocarcinoma resistant type SW480 cell line expressing MDR-1 (+) gene; ~50% cells affected by drug; format: functional, cell-based; details: Homo sapiens; how it was run: as §1
VCR100 = experiment: Tested for cytotoxicity against T-lymphoblastoide VC resistant type VCR 100 cell line expressing MDR-1 (+) gene; format: functional, cell-based, Homo sapiens; how it was run: as §1
HT-29 [1] = experiment: Tested for cytotoxicity against Colon carcinoma type HT-29 cell line expressing MDR-1 (-) gene; 35% of cells were affected; format: functional, cell-based; details: Homo sapiens; how it was run: as §1
MOVP-3 = experiment: Tested for cytotoxicity against VP 16 resistant Molt3 type MOVP-3 cell line expressing MDR-1 (++) gene; format: functional, cell-based; details: Homo sapiens; how it was run: as §1
MOLT-3 = experiment: Tested for cytotoxicity against parental T-cell leukemia type Molt 3 cell line expressing MDR-1 (-) gene; format: functional, cell-based; details: Homo sapiens; how it was run: as §1
[2] = Tested for half life period at 37 degree Celsius in PBS buffer at 7.3 pH containing porcine liver esterase; format: ADME, Sus scrofa; details: pig, pH 7.3
How it was run: (§2)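 Drug at 37 °C in acetonitrile–aqueous buffer (20/80 vol%) at set pH, in human serum, or with pig liver carboxylic ester hydrolase. Serum samples pre-separated on C18 cartridges. Aliquots mixed 1:1 with acetonitrile, centrifuged, supernatant analysed by HPLC peak areas. First-order log conversion–time plots; k_obs and t1/2 from slopes; mean ± SD.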

[3] = Tested for half life period at 37 degree Celsius in PBS buffer at 7.3 pH in containing porcine liver esterase; format: ADME, Sus scrofa; details: pig, pH 7.3; how it was run: as §2
[4] = Tested for half life period at 37 degree Celsius in PBS buffer at 11.8 pH containing porcine liver esterase; format: ADME, Sus scrofa; details: pig, pH 11.8; how it was run: as §2
[5] = molecular target: T1, S-formylglutathione hydrolase (Sus scrofa) (UniProt Q9GJT2); experiment: Tested for rate constant at 37 degree Celsius in PBS buffer at 11.8 pH containing porcine liver esterase expressed in 10 e-3 min e-1; how it was run: as §2
T1 sequence (whole entry): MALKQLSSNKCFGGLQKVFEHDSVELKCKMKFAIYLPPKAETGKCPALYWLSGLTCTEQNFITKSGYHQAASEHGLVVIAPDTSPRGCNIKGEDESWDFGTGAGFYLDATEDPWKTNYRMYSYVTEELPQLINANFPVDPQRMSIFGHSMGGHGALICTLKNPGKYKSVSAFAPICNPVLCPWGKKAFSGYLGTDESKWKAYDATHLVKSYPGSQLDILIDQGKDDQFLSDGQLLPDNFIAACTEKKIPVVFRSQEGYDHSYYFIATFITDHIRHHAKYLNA

HT-29 [6] = experiment: Tested for cytotoxicity against Colon carcinoma type HT-29 cell line expressing MDR-1 (-) gene; format: functional, cell-based; details: Homo sapiens; how it was run: as §1
[7] = molecular target: Cholinesterase (Homo sapiens) (UniProt P06276); experiment: Tested for rate constant at 37 degree Celsius in PBS buffer at 8.8 pH containing human serum esterase expressed in 10 e-3 min e-1
Chain of Cholinesterase (Homo sapiens) (P06276 whole entry): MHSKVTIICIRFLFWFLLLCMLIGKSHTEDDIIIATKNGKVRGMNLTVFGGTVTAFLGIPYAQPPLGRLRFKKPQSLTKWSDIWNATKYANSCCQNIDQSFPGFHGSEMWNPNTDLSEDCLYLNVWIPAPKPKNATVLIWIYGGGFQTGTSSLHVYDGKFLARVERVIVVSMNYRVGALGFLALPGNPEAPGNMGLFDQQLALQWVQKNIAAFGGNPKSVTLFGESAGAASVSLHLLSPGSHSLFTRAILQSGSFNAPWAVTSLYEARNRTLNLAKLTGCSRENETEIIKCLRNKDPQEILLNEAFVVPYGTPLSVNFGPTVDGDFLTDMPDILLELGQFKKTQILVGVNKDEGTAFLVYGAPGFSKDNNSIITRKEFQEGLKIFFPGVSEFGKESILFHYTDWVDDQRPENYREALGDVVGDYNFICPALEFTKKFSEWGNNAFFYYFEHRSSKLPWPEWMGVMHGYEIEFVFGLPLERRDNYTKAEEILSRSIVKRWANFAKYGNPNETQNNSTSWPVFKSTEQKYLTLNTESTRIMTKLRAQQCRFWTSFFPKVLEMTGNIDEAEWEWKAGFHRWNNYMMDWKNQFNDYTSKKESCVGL
How it was run: (§3)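 Prodrug dissolved at 37 °C in 20/80 vol% acetonitrile–aqueous PBS at the stated pH, in human serum, or with pig liver carboxylic ester hydrolase. Serum samples were pre-cleaned on C18 cartridges. Aliquots were quenched with an equal volume of acetonitrile and centrifuged, and the supernatant was analysed by HPLC peak area. k_obs was taken from the slope of first-order log conversion–time plots and reported as mean ± SD.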

[8] = Tested for half life period at 37 degree Celsius in PBS buffer at 8.8 pH containing human serum esterase; format: ADME; details: pH 8.8; how it was run: as §2
[9] = Tested for half life period at 37 degree Celsius in PBS buffer at 8.0 pH containing human serum esterase; format: ADME; details: pH 8; how it was run: as §2
[10] = molecular target: Cholinesterase (Homo sapiens) (UniProt P06276); experiment: Tested for rate constant at 37 degree Celsius in PBS buffer at 10.5 pH containing human serum esterase expressed in 10 e-3 min e-1; how it was run: as §3
[11] = Tested for half life period at 37 degree Celsius in PBS buffer at 10.5 pH containing human serum esterase; format: ADME; details: pH 10.5; how it was run: as §2
[12] = molecular target: Cholinesterase (Homo sapiens) (UniProt P06276); experiment: Tested for rate constant at 37 degree Celsius in PBS buffer at 8.0 pH containing human serum esterase expressed in 10 e-3 min e-1; how it was run: as §3
[13] = Tested for half life period at 37 degree Centigrade in PBS buffer at 7.3 pH containing human serum esterase; format: ADME; details: pH 7.3; how it was run: as §2
[14] = molecular target: Cholinesterase (Homo sapiens) (UniProt P06276); experiment: Tested for rate constant at 37 degree Celsius in PBS buffer at 7.3 pH in human serum containing porcine liver esterase expressed in 10 e-3 min e-1; format: cell-free; how it was run: as §3

In the case of `COc1cc([C@@H]2c3cc4c(cc3[C@@H](O[C@@H]3O[C@@H]5CO[C@@H](C)O[C@H]5[C@H](O)[C@H]3O)[C@H]3COC(=O)[C@H]23)OCO4)cc(OC)c1O` [ETOPOSIDE], the IC50 (ADR5000 cell line) is reported as 100000 nM, the IC50 (A2780) is reported as 65000 nM and the IC50 (SW480) is reported as 50000 nM. It also gave an IC50 (VCR100) of 15500 nM, an IC50 (HT-29 [1]) of 10000 nM and an IC50 (MOVP-3) of 7550 nM. It also gave an IC50 (MOLT-3) of 65 nM.
Work on `COc1cc([C@@H]2c3cc4c(cc3C(O[C@@H]3O[C@H]5CO[C@@H](C)O[C@H]5[C@H](O)[C@@H]3O)C3COC(=O)[C@@H]32)OCO4)cc(OC)c1OC(=O)OCC1COC(C)(C)O1` (stereo partly drawn) yielded an IC50 (ADR5000 cell line) of 6500 nM, an IC50 (A2780) of 90 nM and an IC50 (SW480) of 110 nM. It also gave an IC50 (VCR100) of 3200 nM, a half-life [2] of 0.236 h and a half-life [3] of 12.5 h. It also gave a half-life [4] of 1.39 h, a K obs [5] of 8.33 and an IC50 (HT-29 [6]) of 3.5 nM. The IC50 (MOVP-3) was 12 nM and the IC50 (MOLT-3) was 10 nM.
`COc1cc([C@@H]2c3cc4c(cc3C(O[C@@H]3O[C@H]5CO[C@@H](C)O[C@H]5[C@H](O)[C@@H]3O)C3COC(=O)[C@@H]32)OCO4)cc(OC)c1OC(=O)OCC(O)CO` (stereo partly drawn) gave a K obs [7] of 7.14, an IC50 (ADR5000 cell line) of 38000 nM and an IC50 (A2780) of 580 nM. For the same compound, the half-life [8] was 1.62 h, the half-life [9] was 3.61 h and the IC50 (SW480) was 110 nM. The K obs [10] was 100, the half-life [11] was 6.93 min and the K obs [12] was 3.2. For the same compound, the IC50 (VCR100) was 7600 nM, the half-life [13] was 0.934 h and the IC50 (HT-29 [6]) was 5.7 nM. For the same compound, the IC50 (MOVP-3) was 50 nM, the IC50 (MOLT-3) was 35 nM and the K obs [14] was 12.4.
